Data as given in ChEMBL document CHEMBL4177684, “Design, synthesis, and biological evaluation of hydantoin bridged analogues of combretastatin A-4 as potential anticancer agents” (Bioorg Med Chem, 2017).
Activity calls are given as the source filed them. The calls are words filed in the database; no cut-off is given here.

Tests used:
HeLa [1] = assay: Cell cycle arrest in human HeLa cells assessed as accumulation of cells at G2/M phase at 2 uM after 12 hrs by propidium iodide staining-based flow cytometric analysis (reference value: 17.6%); type: functional
Method in brief: (§1)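 HeLa cells treated with compound or DMSO, washed in PBS and fixed in 75% ethanol at -20 °C overnight. Stained with propidium iodide containing 0.1% RNase for 15 min in the dark at room temperature. DNA content read by flow cytometry to give cell-cycle phase distribution.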

HeLa [2] = assay: Induction of apoptosis in human HeLa cells assessed as early apoptotic cells at 2 uM after 72 hrs by Annexin V-FITC/propidium iodide staining-based flow cytometric analysis (reference value: […]); type: functional
HeLa [3] = assay: Induction of cell cycle arrest in human HeLa cells assessed as increase in cyclin B1 expression levels at 1.25 to 20 uM after 24 hrs by Western blot analysis; type: functional, cell-based
Method in brief: (§2)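 HeLa cells treated with compound or DMSO for 24 h and lysed; protein quantified by BCA. Run on 8-12% SDS-PAGE and blotted to PVDF. Blocked in 5% BSA/TBST for 1.5 h, primary antibody overnight at 4 °C, secondary 2 h at room temperature. Chemiluminescent detection.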

HeLa [4] = assay: Induction of apoptosis in human HeLa cells assessed as late apoptotic cells at 2 uM after 72 hrs by Annexin V-FITC/propidium iodide staining-based flow cytometric analysis (reference value: 3.3%); type: functional
HeLa [5] = assay: Induction of apoptosis in human HeLa cells assessed as necrotic cells at 0.5 uM after 72 hrs by Annexin V-FITC/propidium iodide staining-based flow cytometric analysis (reference value: 0.5%); type: functional
HeLa [6] = assay: Induction of apoptosis in human HeLa cells assessed as late apoptotic cells at 1 uM after 72 hrs by Annexin V-FITC/propidium iodide staining-based flow cytometric analysis (reference value: 3.3%); type: functional
A2780 [7] = assay: Inhibition of colony formation of human A2780 cells incubated for 48 hrs followed by subsequent incubation for 7 to 10 days in fresh medium by gentian violet staining-based colony formation assay; type: functional, cell-based
Method in brief: (§3)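 MDA-MB-231 or A2780 cells seeded at 1000 per well and grown 48 h at 37 °C, 5% CO₂. Then exposed to compound or DMSO for 48 h, medium replaced, and grown a further 7-10 days. Colonies fixed with methanol for 20 min and stained with gentian violet for 30 min. Three independent runs.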

[8] = Cytotoxicity against HOSEC at 10 to 50 uM by MTT assay relative to control; settings: human
HeLa [9] = assay: Cell cycle arrest in human HeLa cells assessed as accumulation of cells at G2/M phase after 24 hrs by propidium iodide staining-based flow cytometric analysis; type: functional; method in brief: as §1
HeLa [10] = assay: Induction of apoptosis in human HeLa cells assessed as increase in cleaved PARP1 protein levels after 24 hrs Western blot analysis
HeLa [11] = assay: Antiproliferative activity against human HeLa cells by MTT assay; type: functional, cell-based
Method in brief: (§4)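 Growth inhibition rate calculated per compound. IC₅₀ derived by curve fitting.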

HeLa [12] = assay: Induction of apoptosis in human HeLa cells assessed as viable cells at 1 uM after 72 hrs by Annexin V-FITC/propidium iodide staining-based flow cytometric analysis (reference value: 87.6%); type: functional; settings: read-out: Activity
MDA-MB-231 [13] = assay: Inhibition of colony formation of human MDA-MB-231 cells at 800 nM incubated for 48 hrs followed by subsequent incubation for 7 to 10 days in fresh medium by gentian violet staining-based colony formation assay; type: functional, cell-based; method in brief: as §3
HeLa [14] = assay: Induction of apoptosis in human HeLa cells assessed as increase in p53 protein levels after 24 hrs Western blot analysis
HUVEC [15] = assay: Antiangiogenic activity against HUVEC assessed as capillary like tube formation at 1 uM after 12 hrs by matrigel-based microscopic analysis; type: functional, cell-based; settings: Homo sapiens
Method in brief: (§5)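 Matrigel pre-set in wells for 2 h at 37 °C, 5% CO₂. HUVECs (10⁴ per well) seeded in medium with compound or DMSO. Incubated 6-12 h, then capillary-like tube networks photographed under a microscope.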

HeLa [16] = assay: Induction of apoptosis in human HeLa cells assessed as viable cells at 0.5 uM after 72 hrs by Annexin V-FITC/propidium iodide staining-based flow cytometric analysis (reference value: 87.6%); type: functional; settings: read-out: Activity
HeLa [17] = assay: Induction of apoptosis in human HeLa cells assessed as necrotic cells at 2 uM after 72 hrs by Annexin V-FITC/propidium iodide staining-based flow cytometric analysis (reference value: 0.5%); type: functional
A2780 [18] = assay: Antiproliferative activity against human A2780 cells by MTT assay; type: functional, cell-based; method in brief: as §4
HeLa [19] = assay: Induction of apoptosis in human HeLa cells assessed as late apoptotic cells at 0.5 uM after 72 hrs by Annexin V-FITC/propidium iodide staining-based flow cytometric analysis (reference value: 3.3%); type: functional
HeLa [20] = assay: Induction of cell cycle arrest in human HeLa cells assessed as increase in phosphorylated histone H3 levels at 1.25 to 20 uM after 24 hrs by Western blot analysis; type: functional, cell-based; method in brief: as §2
HeLa [21] = assay: Induction of apoptosis in human HeLa cells assessed as early apoptotic cells at 1 uM after 72 hrs by Annexin V-FITC/propidium iodide staining-based flow cytometric analysis (reference value: […]); type: functional
MDA-MB-231 [22] = assay: Antiproliferative activity against human MDA-MB-231 cells by MTT assay; type: functional, cell-based; method in brief: as §4
HeLa [23] = assay: Induction of apoptosis in human HeLa cells after 72 hrs by Annexin V-FITC/propidium iodide staining-based flow cytometric analysis; type: functional, cell-based
HeLa [24] = assay: Induction of apoptosis in human HeLa cells assessed as viable cells at 2 uM after 72 hrs by Annexin V-FITC/propidium iodide staining-based flow cytometric analysis (reference value: 87.6%); type: functional; settings: read-out: Activity
Mus musculus [25] = assay: Toxicity in Balb/c nude mouse xenografted with human A2780 cells assessed as body weight at 20 mg/kg, ip measured immediately after first dose (reference value: 21.74 +/- 0.63 g); type: organism-based; settings: in vivo
A2780 [26] = assay: Antitumor activity against human A2780 cells xenografted in Balb/c nude mouse assessed as tumor growth inhibition at 20 mg/kg, ip administered every other day relative to control; type: functional; settings: read-out: TGI
Sus scrofa = species: Sus scrofa; assay: (§6) Inhibition of pig brain tubulin polymerization measured every 1 min for 20 mins by spectrophotometric analysis
[27] = as §6; parameters: species or system Sus scrofa
HCT-116 = assay: Antiproliferative activity against human HCT116 cells by MTT assay; type: functional, cell-based; method in brief: as §4
HeLa [28] = assay: Induction of apoptosis in human HeLa cells assessed as early apoptotic cells at 0.5 uM after 72 hrs by Annexin V-FITC/propidium iodide staining-based flow cytometric analysis (reference value: […]); type: functional
HUVEC [29] = assay: Antiangiogenic activity against HUVEC assessed as capillary like tube formation at 2 uM after 6 to 12 hrs by matrigel-based microscopic analysis; type: functional, cell-based; settings: Homo sapiens; method in brief: as §5
HeLa [30] = assay: Induction of apoptosis in human HeLa cells assessed as necrotic cells at 1 uM after 72 hrs by Annexin V-FITC/propidium iodide staining-based flow cytometric analysis (reference value: 0.5%); type: functional
MDA-MB-231 [31] = assay: Inhibition of colony formation of human MDA-MB-231 cells incubated for 48 hrs followed by subsequent incubation for 7 to 10 days in fresh medium by gentian violet staining-based colony formation assay; type: functional, cell-based; method in brief: as §3
Mus musculus [32] = assay: Toxicity in Balb/c nude mouse xenografted with human A2780 cells assessed as body weight at 20 mg/kg, ip administered every other day measured at end of study (reference value: 22.35 +/- 0.74 g); type: organism-based; settings: in vivo

## COc1ccc(N2C(=O)N(C)C(=O)C2c2cc(OC)c(OC)c(OC)c2)cc1N (centres undefined)
HeLa [1]
  Activity: 91.4%
HeLa [2]
  Activity: 53%
HeLa [3]
  Activity: Active
HeLa [4]
  Activity: 17.5%
HeLa [5]
  Activity: 0.8%
HeLa [6]
  Activity: 8.7%
A2780 [7]
  inhibition: Dose-dependent effect
[8]
  Activity: ≤ 33%
HeLa [9]
  Activity: Dose-dependent effect
HeLa [10]
  Activity: Dose-dependent effect
HeLa [11]
  IC50: 251 nM
HeLa [12]
  viability at 1 µM: 43.2%
MDA-MB-231 [13]
  inhibition: Active
HeLa [14]
  Activity: Dose-dependent effect
HUVEC [15]
  Activity: Active
HeLa [16]
  viability at 0.5 µM: 67.8%
HeLa [17]
  Activity: 2.2%
A2780 [18]
  IC50: 186 nM
HeLa [19]
  Activity: 6.1%
HeLa [20]
  Activity: Active
HeLa [21]
  Activity: 47.8%
MDA-MB-231 [22]
  IC50: 279 nM
HeLa [23]
  Activity: Dose-dependent effect
HeLa [24]
  viability at 2 µM: 27.3%
Mus musculus [25]
  Activity: 21.62 g
A2780 [26]
  inhibition in vivo at 20 mg/kg: 46.9%
Sus scrofa
  inhibition: Dose-dependent effect
[27]
  IC50: 16200 nM
HCT-116
  IC50: 265 nM
HeLa [28]
  Activity: 25.3%
HUVEC [29]
  Activity: Active
HeLa [30]
  Activity: 0.3%
MDA-MB-231 [31]
  inhibition: Dose-dependent effect
Mus musculus [32]
  Activity: 22.05 g
